The entries come from a sample that favours hits as a whole.
Fibroblast inh: antiproliferative effect on LL 47 fibroblasts – human, LL 47 cells, CellTiter-Glo luminescence, primary screen; LL 47 human lung fibroblast viability, ATP luminescence; active compounds read low; 85,000 tested, 1.1% active; viability, % at 10 µM;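 active means viability at or below 50% in the single dose screen; inactive means viability above 50%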;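 further: compound exposure lasted 72 h before the ATP readout; 100% = median luminescence of untreated cell-only wells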
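Assay system: human lung fibroblast line LL 47, low passage. Input: 1,150 fibroblasts seeded per well. Times: overnight cell rest, 72 h compound treatment at 37 °C. Evaluation: % viability of median cell-only signal. Technique: luminescent ATP detection, CellTiter-Glo. Control set: cell-only wells, no compound.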
PTEN del growth: growth suppression of PTEN-null HCT116, primary screen, cell-based, CellTiter-Glo; 140,000 tested, 1.2% active; viability, % at 10 µM; HCT116 PTEN-null viability, 60 h; active compounds read low; AID 827, 2007;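 active means viability at or below a set limit, 4 SD under the median of all tested compounds, cut at about 3.7% in these data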;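 further: PTEN knockout HCT116 line with beta catenin targeted HCT116 as companion control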
HUVEC inhibit: inhibitors of HUVEC proliferation, primary screen, cell-based, 384-well; AID 648, 2007; CellTiter-Glo luminescence, 72 h; active compounds read low; viability, % at 10 µM (by protocol); 86,000 tested, 1.1% active;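 active means viability at or below 30%; inactive means viability above 30%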;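 further: 100% = median luminescence of DMSO-only cell control wells on each plate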
H69AR inhibit: proliferation blockers of H69AR lung cancer cells, primary screen, cell-based, human, 86K library; H69AR lung tumor viability, ATP luminescence, 72 h; active compounds read low; viability, % at 10 µM; 85,000 tested, 6% active;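 active means viability at or below 40%; inactive means viability above 40%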;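 further: multidrug resistant small cell line overexpressing MRP-1 efflux transporter; 100% = mean luminescence of untreated control wells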
bCat KO growth: primary screen for growth suppressors in beta-catenin knockout HCT116 cells (colon tumor, human). HCT116 beta-catenin knockout viability, CellTiter-Glo, 60 h; active compounds read low. viability, % at 10 µM. 140,000 tested, 1.5% active. AID 818, 2007;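 active means viability at or under a set limit, the compound median less 4 SD, cut at about 6% in these data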;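 further: 0% = Hyamine 1622 control at 20 µM and 100% = untreated cell control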
The depositor's hits bear a star.

Screening CC(C)CCn1c(=O)c(C(=O)Nc2ccccc2S(N)(=O)=O)c(O)c2ccccc21 returned Fibroblast inh 50, PTEN del growth 21, HUVEC inhibit 59, H69AR inhibit 7.4* and bCat KO growth 29.
Screening CC(=NCC1CCCO1)c1c(O)n(Cc2ccccc2)c(=O)[nH]c1=O (centres undefined) returned Fibroblast inh 106, PTEN del growth 107, HUVEC inhibit 95, H69AR inhibit 86 and bCat KO growth 102.
For Clc1ccc(COC(Cn2ccnc2)c2ccc(Cl)cc2Cl)c(Cl)c1 (centres undefined) the results were Fibroblast inh 82, PTEN del growth 40, HUVEC inhibit 41, H69AR inhibit 2.3* and bCat KO growth 35.
For COc1ccc(Cn2c(N)c(C(=O)NCc3ccco3)c3nc4ccccc4nc32)cc1 the results were Fibroblast inh 77, PTEN del growth 29, HUVEC inhibit 70, H69AR inhibit 38* and bCat KO growth 52.
Screening COc1cccc(OC)c1C(=O)Nc1nc(N)n(-c2ccccc2)n1 returned Fibroblast inh 103, PTEN del growth 104, HUVEC inhibit 95, H69AR inhibit 92 and bCat KO growth 95.
For CCOC(=O)c1c(C)n(Cc2ccccc2)c2ccc(OCC(O)Cn3nc(C)cc3C)cc12 (centres undefined) the results were Fibroblast inh 100, PTEN del growth 66, HUVEC inhibit 61, H69AR inhibit 12* and bCat KO growth 73.
O=C(CCN1C(=O)COc2ccccc21)N1CCC2(CC1)OCCO2 was read as Fibroblast inh 103, PTEN del growth 93, HUVEC inhibit 90, H69AR inhibit 103 and bCat KO growth 88.
`CCc1nc2ccccc2c(=O)n1-c1ccc2ccccc2c1` gave Fibroblast inh 91, PTEN del growth 95, HUVEC inhibit 81, H69AR inhibit 31* and bCat KO growth 87.
For Cn1c(=O)cc(OCC(=O)N2CCN(Cc3ccc4c(c3)OCO4)CC2)c2ccccc21 the results were Fibroblast inh 102, PTEN del growth 91, HUVEC inhibit 91, H69AR inhibit 89 and bCat KO growth 100.
For CCC(C)n1c(O)c(C(c2ccccn2)c2c(O)n(C(C)CC)c(=S)[nH]c2=O)c(=O)[nH]c1=S (centres undefined) the results were PTEN del growth 106 and bCat KO growth 94.
Screening CCCCc1nc(N2CCNCC2)c(C#N)c2c1CSC(C)(C)C2 returned PTEN del growth 1.9* and bCat KO growth 1.7*.
Screening Nc1c(C(=O)NCc2ccco2)c2nc3ccccc3nc2n1Cc1ccc(F)cc1 returned Fibroblast inh 85, PTEN del growth 6, HUVEC inhibit 70, H69AR inhibit 22* and bCat KO growth 55.
Screening CC(C)C1(C)N=C(c2ncccc2C(=O)O)NC1=O (centres undefined) returned PTEN del growth 101 and bCat KO growth 94.
Screening CCCCn1c(=O)c(C(=O)Nc2cnccn2)c(O)c2ccccc21 returned Fibroblast inh 48*, PTEN del growth 46, HUVEC inhibit 73, H69AR inhibit 14* and bCat KO growth 54.
CCCCn1c(O)c(C(CC)=NCc2cccnc2)c(=O)[nH]c1=O was read as Fibroblast inh 96, PTEN del growth 95, HUVEC inhibit 90, H69AR inhibit 67 and bCat KO growth 93.
Nc1cc(Cl)c2nonc2c1[N+](=O)[O-] was read as PTEN del growth 2.2* and bCat KO growth 4.9*.
For CCCCn1c(=O)c(C(=O)Nc2nc3ccccc3[nH]2)c(O)c2ccccc21 the results were Fibroblast inh 85, HUVEC inhibit 100 and H69AR inhibit 8.5*.
For COc1ccc(CCN(C)Cc2c(F)cccc2F)cc1OC the results were Fibroblast inh 101, PTEN del growth 93, HUVEC inhibit 90, H69AR inhibit 96 and bCat KO growth 79.
`Brc1ccc2c(c1)C(OC1CN3CCC1CC3)c1ccccc1CS2` (centres undefined) gave PTEN del growth 2.9* and bCat KO growth 6.0*.
CCCCc1ccc2[nH]cc(CCN)c2c1 was read as Fibroblast inh 83, PTEN del growth 4, HUVEC inhibit 84, H69AR inhibit 14* and bCat KO growth 18.
